Laboratory results: paper PMC7881365 (Xenobiotica; the fate of foreign compounds in biological …, 2020)

How the values were obtained:
CYP1B1.1 = molecular target: T1, CYP1B1.1 (Homo sapiens, UniProt Q16678); type: in vitro ADME; conditions: peak intensities
T1 sequence (Q16678 1-543): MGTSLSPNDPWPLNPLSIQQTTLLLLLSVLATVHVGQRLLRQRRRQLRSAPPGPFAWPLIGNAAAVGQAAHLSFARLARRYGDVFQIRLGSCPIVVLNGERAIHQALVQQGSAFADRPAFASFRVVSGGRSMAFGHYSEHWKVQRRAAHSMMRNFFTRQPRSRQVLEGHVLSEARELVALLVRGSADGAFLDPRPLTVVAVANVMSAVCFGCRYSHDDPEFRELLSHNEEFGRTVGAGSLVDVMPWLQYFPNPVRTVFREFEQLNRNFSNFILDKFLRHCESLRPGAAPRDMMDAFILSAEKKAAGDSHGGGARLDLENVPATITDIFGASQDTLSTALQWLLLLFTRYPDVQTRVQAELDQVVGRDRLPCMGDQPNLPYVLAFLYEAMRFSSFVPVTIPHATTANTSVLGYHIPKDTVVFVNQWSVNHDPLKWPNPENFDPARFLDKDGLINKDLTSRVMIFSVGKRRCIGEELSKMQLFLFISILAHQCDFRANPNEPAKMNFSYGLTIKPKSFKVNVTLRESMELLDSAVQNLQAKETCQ

CYP1A1 = molecular target: T2, CYP1A1 (Homo sapiens, UniProt P04798); type: in vitro ADME; conditions: peak intensities
T2 sequence (P04798 1-512): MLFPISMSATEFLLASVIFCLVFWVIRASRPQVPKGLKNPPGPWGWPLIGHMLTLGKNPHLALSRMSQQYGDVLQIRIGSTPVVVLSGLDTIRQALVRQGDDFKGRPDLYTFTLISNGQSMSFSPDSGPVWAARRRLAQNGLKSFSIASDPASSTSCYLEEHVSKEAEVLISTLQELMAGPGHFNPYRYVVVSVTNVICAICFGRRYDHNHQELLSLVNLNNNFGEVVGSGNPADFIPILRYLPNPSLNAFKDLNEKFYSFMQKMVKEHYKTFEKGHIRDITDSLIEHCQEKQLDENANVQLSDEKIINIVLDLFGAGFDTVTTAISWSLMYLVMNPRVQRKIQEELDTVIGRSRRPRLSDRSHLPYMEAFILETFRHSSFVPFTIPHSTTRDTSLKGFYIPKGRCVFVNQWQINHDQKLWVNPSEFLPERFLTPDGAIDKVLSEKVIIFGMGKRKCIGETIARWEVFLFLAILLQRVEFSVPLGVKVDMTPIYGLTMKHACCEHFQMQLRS
Procedure, shortened: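 Reconstituted system: purified E. coli-expressed CYP1A1 (50 pmol), NADPH-P450 reductase (100 pmol), DLPC (50 µg), no b5. Incubated with 60 µM methoxyflavone test compound at 37 °C for 20 min after 1 min preincubation, started with NADPH-generating system (0.5 mM NADP+, 5 mM glucose 6-phosphate, 0.5 unit/mL dehydrogenase). Quenched with ice-cold CH3CN and centrifuged. LC-MS/MS positive ESI; product as peak intensity, two or three determinations.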

CYP1B1.3 = molecular target: T3, CYP1B1.3 (Homo sapiens, UniProt Q16678); type: in vitro ADME; conditions: peak intensities
T3 sequence (Q16678 1-543): T1 sequence (Q16678 1-543)

CYP2B6 = molecular target: T4, CYP2B6 (Homo sapiens, UniProt P20813); type: in vitro ADME; conditions: peak intensities
T4 sequence (P20813 1-491): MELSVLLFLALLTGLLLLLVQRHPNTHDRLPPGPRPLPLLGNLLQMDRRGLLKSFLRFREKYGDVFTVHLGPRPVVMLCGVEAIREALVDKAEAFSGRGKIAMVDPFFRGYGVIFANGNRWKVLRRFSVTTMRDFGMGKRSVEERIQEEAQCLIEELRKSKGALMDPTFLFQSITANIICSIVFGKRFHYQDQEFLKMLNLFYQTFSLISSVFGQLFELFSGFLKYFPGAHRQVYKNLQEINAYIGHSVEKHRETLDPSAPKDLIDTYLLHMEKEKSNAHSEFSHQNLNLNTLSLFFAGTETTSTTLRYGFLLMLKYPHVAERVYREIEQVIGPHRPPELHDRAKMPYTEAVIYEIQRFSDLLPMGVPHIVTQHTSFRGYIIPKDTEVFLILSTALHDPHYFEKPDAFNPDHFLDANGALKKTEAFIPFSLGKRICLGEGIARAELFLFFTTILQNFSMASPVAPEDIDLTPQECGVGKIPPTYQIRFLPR
Procedure, shortened: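 E. coli membranes co-expressing CYP2B6 and NADPH-P450 reductase (50 pmol P450) incubated with 60 µM methoxyflavone test compound at 37 °C for 20 min. Reaction started after 1 min preincubation with NADPH-generating system (0.5 mM NADP+, 5 mM glucose 6-phosphate, 0.5 unit/mL glucose 6-phosphate dehydrogenase). Stopped with ice-cold CH3CN, then centrifuged. Supernatant analysed by LC-MS/MS (positive ESI); products reported as peak intensities, from two or three determinations.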

CYP1A2 = molecular target: T5, CYP1A2 (Homo sapiens, UniProt P05177); type: in vitro ADME; conditions: peak intensities
T5 sequence (P05177 1-516): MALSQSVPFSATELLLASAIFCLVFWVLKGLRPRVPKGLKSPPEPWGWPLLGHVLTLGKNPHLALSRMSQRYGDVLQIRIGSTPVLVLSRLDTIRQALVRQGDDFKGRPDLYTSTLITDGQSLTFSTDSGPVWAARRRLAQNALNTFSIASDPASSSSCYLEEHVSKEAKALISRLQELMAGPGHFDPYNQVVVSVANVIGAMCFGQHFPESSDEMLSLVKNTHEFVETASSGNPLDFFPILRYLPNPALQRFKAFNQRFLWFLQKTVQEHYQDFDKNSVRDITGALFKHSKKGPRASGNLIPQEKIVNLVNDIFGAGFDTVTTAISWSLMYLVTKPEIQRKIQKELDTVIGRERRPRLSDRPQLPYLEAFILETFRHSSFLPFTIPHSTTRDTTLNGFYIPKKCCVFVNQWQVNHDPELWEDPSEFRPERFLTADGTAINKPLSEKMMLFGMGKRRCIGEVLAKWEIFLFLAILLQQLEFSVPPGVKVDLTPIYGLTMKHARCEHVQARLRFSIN

Hela and SH-SY5Y cells = conditions: ref Fatokun et al. (2013; 2014); cited from earlier work

formation of 2′Me239a (possibly 2′OHF) (CYP1B1.1)	formation of 2′Me255a (m/z 255 product) (CYP1B1.1)	formation of 2′Me255a (m/z 255 product) (CYP1A1)	formation of 2′Me239a (possibly 2′OHF) (CYP1B1.3)	formation of 2′Me255a (m/z 255 product) (CYP1B1.3)	formation of 2′Me239a (possibly 2′OHF) (CYP2B6)	formation of 2′Me255a (m/z 255 product) (CYP2B6)	formation of 2′Me255a (m/z 255 product) (CYP1A2)	SMILES	prevention of decreases in cell viability caused by N-methyl-N′-nitro-N-nitrosoguanine (Hela and SH-SY5Y cells)
highly active	very low levels	very low levels	highly active	very low levels	highly active	very low levels	very low levels	COc1ccccc1-c1cc(=O)c2ccccc2o1 [2′MeF, 2′-methoxyflavone]	–
–	–	–	–	–	–	–	–	COc1ccc(-c2cc(=O)c3ccccc3o2)cc1OC [3′,4′-dimethoxyflavone, reference compound]	effectively prevent decreases in cell viability
–	–	–	–	–	–	–	–	COc1ccc(-c2cc(=O)c3ccccc3o2)cc1 [4′MeF, 4′-methoxyflavone]	effectively prevent decreases in cell viability
